Test system: MS2 coat protein
Assay: apparent Kd, MS2 coat protein; higher = weaker binding; RNA-MaP array; FMN 200 µM where present
Procedure, shortened: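 Green signal was scaled to red-channel RNA signal and control-cluster median Fmax, and the apparent Kd was taken as the median of filtered per-cluster binding-curve fits. The binding series used SNAP-549-labelled MS2 coat protein from 0.7 or 1.5 nM, doubling to 3 µM, on designs transcribed by stalled E. coli RNA polymerase on Illumina sequencing-chip clusters. Each series ran without and then with constant ligand in 100 mM Tris-HCl pH 7.5, 80 mM KCl, 4 mM MgCl2, BSA, DTT, yeast tRNA and Tween-20.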

[1] = designed as: OFF switch for flavin mononucleotide, no ligand
[2] = ligand present: flavin mononucleotide, designed as: OFF switch for flavin mononucleotide
[3] = designed as: ON switch for flavin mononucleotide, no ligand
[4] = ligand present: flavin mononucleotide, designed as: ON switch for flavin mononucleotide

Sequence	apparent Kd [1] [nM]	apparent Kd [2] [nM]	apparent Kd [3] [nM]	apparent Kd [4] [nM]
UACGGACAUGAGGAUCACCCAUGUGAGGAUAUCGGUACCGAUAGCAUAAUCUACUCGGCGAGAAGGCACAGCGU	30.7	40.1	–	–
GACGGAUGUAUAGGAUAUGCUGAGGAUAACUCAGCAGAAGGAUACAUGAGGAUCACCCAUGUAAUAAUAAUAAUAAUAACCGUC	13.3	24.1	–	–
CGCCUGUGAGGAUAUUAGUAGUAGUCAGAAUAGACUAUUACUGAGAAGGUACAUGAGGAUCACCCAUGUUGGCG	20.9	19.1	–	–
GACGAGUGAGGAUAUGGUGAGUAGUGCCUGAGCGCUGCUCACCAGAAGGCACAUGAGGAUCACCCAUGUAUGUC	13.5	17.6	–	–
AACCUAUUACAGAAGGCCAGCUACAUGAGGAUCACCCAUGUCGAGUCAUGGAGGAUAUGUAGUAAUUCACUCGCAGAUGAGUAC	–	–	29.8	5.33
UUUGAGUGAGGAUAUUGCACCUCUGGGUCACCUCAGAGGUUUGAGAAGGCACAUGAGGAUCACCCAUGUUCCGC	19.7	32.2	–	–
CACUGUCAUGCAGGAUAUGCAUUGGAUUACAAUGCAGAAGGGCGAUUACAUGAGGAUCACCCAUGUGUAGACAGUGAAGAAGAG	–	–	165	12.7
CCACUGUCAGGAUAUCGUGCAUAAGCGAUUACAUUUAUGUGCGAGAAGGGACAUGAGGAUCACCCAUGUAAUCG	528	368	–	–
UAUGACAUGAGGAUCACCCAUGUCAGCGAGAAAUGAGAGUCACAGGAUAUGUUUUCGGCCGGCAGACAGAAGGGUGACCCUCCG	–	–	7.33	6.74
CUUUUGUGAGGAUAUCAGUUGUAAAUAAAUAAAAUUACUACUGAGAAGGCACAUGAGGAUCACCCAUGUUCCUC	38.1	198	–	–
UCGCGGGAGCAGAAGGGAUAGGCCUAUUGUCGUGAGGUCUACACUUAACAUGAGGAUCACCCAUGUCAGGAUAUGCCCACGCGA	4.68	4.64	–	–
GCGUUAGAAACACAUGUAUUACAUGAGGAUCACCCAUGUUACUAGGAUAUGUAUUAGAAUUUACAACAGAAGGAGUAAGAACGC	10.8	14.6	–	–
AGGUGACAUGAGGAUCACCCAUGUCAGGAUAUAUACACCGCCGGCGUGAAGCCGGCGGAUAGAAGGGACAAAAU	17.1	21.3	–	–
GGAUAGGACAGAGGAUAUACGGAUAGGAUCUACUAUCAAACAAGUCCUACAUGAGGAUCACCCAUGUAGAAGGCUGUCCUAUCG	16.9	22.1	–	–
UAAAAGUGAGGAUAUCCAAUAUAUGACAUGAGGAUCACCCAUGUUUCCACUCGUACCUCCGGAGAAGGCACAAAGU	29.5	28.5	–	–
UUCUUACGAGGAUAUCGAUUGUGGUACAUGAGGAUCACCCAUGUAUGUGAUAUUGUAUUUCGAGAAGGCGUUCAGU	26.4	24.1	–	–
AAGUCGACGGUGAGGAUAUUAGUUGAACGACAGAUUAAGAAGGUACAUGAGGAUCACCCAUGUGGGUAGUGUUG	96	98.6	–	–
GCCAGUUAUGUAGGAUAUGCGCAGCGAGCCUGAGCAGAAGGACAUGAGGAUCACCCAUGUGUUGCGGUUUGAGUACUGAUCGCU	24.6	130	–	–
AGGAAACAUGAGGAUCACCCAUGUAAAGAUGGGCGAGGAUAUCGAAAGAAAAGAAAGAAACGAGAAGGCGCAAAAG	–	–	305	72.1
CUGUACAUAGGAUAUAGUUGUUUUUACAUGAGGAUCACCCAUGUUACUCCUCUCUCUCUUCUAGAAGGAUGUUUCU	65.8	50.1	–	–
GGCCGGGCAGGAUAUACAUGAGGAUCACCCAUGUAUAUCCUUCAGCAUGGAUCCUCAUGUAGAAGGGCCCGGCC	13.2	11.9	–	–
GGUACUCAAAGAGUAUCAAUACGAACAUGAGGAUCACCCAUGUAGGAUAUGCUACUCAAAGAGUAGCAGAAGGACAUGUGCCUA	16.2	91.3	–	–
GCAACGCCUGACAUGAGGAUCACCCAUGUUAGAUUGUUAUGUCAGGAUAUAGUCUAGAAACUAGACUAGAAGGGAUGUGUUGCU	–	–	703	131
GGAGGACAUGAGGAUCACCCAUGUGGAUGAACGCUAGGAUAUGCGUGCAGGAAGAGUGGAGCAGAAGGAGUGGGUU	–	–	28.2	23.2
CGGUCUUGCAACUAUUUGUUUCACAUGAGGAUCACCCAUGUCAGAAGGAGGUGCAUAUAUUAGACCUAGGAUAUGACGUGUAAA	9.79	28.4	–	–
GUUUAGUGAGGAUAUGUGGCUUCGAUCGUGCGAAGAAGGCUACAGAAGGCACAUGAGGAUCACCCAUGUUCCUC	101	728	–	–
GGUUAAUAUCGAGGAUAUGUCUAGACACAUGAGGAUCACCCAUGUAUGUGUAUAGAAGGCGAUAUUAACAGCAUGUUACAUGCA	–	–	43.3	16.4
CAUGUUUGGCUGGUCGAGAAACACAUGAGGAUCACCCAUGUCAGAAGGCGACGUCAGCAAACCGUCGAGGAUAUGACAUCAAAA	5.65	30.2	–	–
